Tests used:
[1] = tested on: sandwich‐cultured mouse (NMRI) hepatocytes; assay: Hepatobiliary disposition in sandwich-cultured mouse hepatocytes; format: in vitro ADME; conditions: 1 μmol/L, 10 min
[2] = tested on: sandwich‐cultured human hepatocytes; assay: Hepatobiliary disposition in sandwich-cultured human hepatocytes; format: in vitro ADME; conditions: 10 min
How it was run: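 Sandwich-cultured human hepatocytes from three donor liver preparations, cultured 6 days. [14C]-test compound was applied at 10 and 250 μmol/L, with [3H]-taurocholate as transporter-function control and LDH release as cytotoxicity check. Radioactivity was read by LSC. Accumulation is mean ± SD of triplicate wells. BEI, CLbiliary, intracellular concentration and Cic/Cec were derived.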

[3] = donor 1, 1 μmol/L, mean ± SD of triplicate wells
[4] = donor 2, 1 μmol/L, mean ± SD of triplicate wells
[5] = donor 3, 1 μmol/L, mean ± SD of triplicate wells
[6] = mean ± standard error of 3 donors, 1 μmol/L

- BEI [1]: 30.5%
- CLbiliary [1]: 66.8 mL/min/kg
- Cellular accumulation ([1]; mean ± SD of triplicate wells): 150 ± 28 pmol/mg
- Total accumulation ([1]; mean ± SD of triplicate wells): 215 ± 23 pmol/mg
- BEI ([2]; donor 1, 1 μmol/L): 44.6%
- CLbiliary ([2]; donor 1, 1 μmol/L): 7.16 mL/min/kg
- Cellular accumulation [2, 3]: 30.7 ± 2.8 pmol/mg
- Total accumulation [2, 3]: 55.3 ± 5.7 pmol/mg
- BEI ([2]; donor 2, 1 μmol/L): 74.2%
- CLbiliary ([2]; donor 2, 1 μmol/L): 19.3 mL/min/kg
- Cellular accumulation [2, 4]: 23.2 ± 1.9 pmol/mg
- Total accumulation [2, 4]: 89.7 ± 3.6 pmol/mg
- BEI ([2]; donor 3, 1 μmol/L): 66.5%
- CLbiliary ([2]; donor 3, 1 μmol/L): 31.0 mL/min/kg
- Cellular accumulation [2, 5]: 53.9 ± 2.0 pmol/mg
- Total accumulation [2, 5]: 161 ± 12 pmol/mg
- BEI [2, 6]: 61.7 ± 8.9%
- CLbiliary [2, 6]: 19.2 ± 6.9 mL/min/kg
- Cellular accumulation [2, 6]: 35.9 ± 9.2 pmol/mg
- Total accumulation [2, 6]: 102 ± 31 pmol/mg
Structure (SMILES): C[C@H](CCC(=O)NCCS(=O)(=O)O)[C@H]1CC[C@H]2[C@@H]3[C@H](O)C[C@@H]4C[C@H](O)CC[C@]4(C)[C@H]3C[C@H](O)[C@]12C [TCA, taurocholate, reference compound]

Source: article PMC4804314 (Pharmacology Research & Perspectives, 2016)
